{"data": "Measured values of several laboratories", "target": "Serine/threonine-protein kinase Sgk1 (SGK1, Homo sapiens, UniProt O00141)", "One construct used (O00141 1-431)": "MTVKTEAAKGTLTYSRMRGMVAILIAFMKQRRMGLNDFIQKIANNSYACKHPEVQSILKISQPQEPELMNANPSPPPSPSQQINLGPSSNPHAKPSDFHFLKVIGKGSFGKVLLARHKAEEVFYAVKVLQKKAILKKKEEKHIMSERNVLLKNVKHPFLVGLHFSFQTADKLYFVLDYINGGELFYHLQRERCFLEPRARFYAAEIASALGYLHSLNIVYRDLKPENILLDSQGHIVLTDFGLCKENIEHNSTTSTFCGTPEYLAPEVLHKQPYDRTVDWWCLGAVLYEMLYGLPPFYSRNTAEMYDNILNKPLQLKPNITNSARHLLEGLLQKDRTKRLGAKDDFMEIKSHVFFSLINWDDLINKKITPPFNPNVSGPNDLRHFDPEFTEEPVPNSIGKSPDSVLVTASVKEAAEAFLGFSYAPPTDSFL", "note": "Lines come from different studies, so protocols differ."}
{"SMILES": "Cc1nc(C2CCN(C(=O)c3ccc(OC(F)(F)F)cc3N)CC2)c2ncc(N3CCN(C)CC3)cc2n1", "observed": "cell-free assay", "method": "competition with immobilised ligand", "tested at": "1 µM", "measurement": "remaining binding", "value": "100%"}
{"SMILES": "N#CCCc1ccc2c(c1)-c1[nH]c3ccc([N+](=O)[O-])cc3c1CC(=O)N2", "observed": "cell-free assay", "tested at": "0.5 µM", "measurement": "remaining signal", "value": "87.9%"}
{"SMILES": "CC(C)(O)[C@H]1CC[C@H](Nc2ccc3ncc(-c4cccc(C(F)(F)F)c4)n3n2)CC1", "observed": "enzyme activity", "mode": "inhibitor", "tested at": "1 µM", "measurement": "remaining activity", "value": "99.4%"}
{"SMILES": "CNCc1ccc(-c2cc(-c3nc(-c4ccc(S(=O)(=O)C(C)C)cc4)cnc3N)on2)cc1", "observed": "enzyme activity", "mode": "inhibitor", "tested at": "0.4 µM", "measurement": "inhibition", "value": "0%"}
{"SMILES": "Nc1nc(Nc2ccccc2)sc1C(=O)c1c(F)cccc1F", "observed": "enzyme activity", "mode": "inhibitor", "tested at": "10 µM", "measurement": "remaining activity", "value": "98%"}
{"SMILES": "CSc1nc(C)c(-c2ccnc(Nc3ccc(N4CCOCC4)cc3)c2)[nH]1", "observed": "enzyme activity", "mode": "inhibitor", "tested at": "10 µM", "measurement": "inhibition", "value": "34.8%"}
{"SMILES": "FC(F)c1nc2ccccc2n1-c1nc(N2CCOCC2)nc(N2CCOCC2)n1", "observed": "enzyme activity", "mode": "inhibitor", "tested at": "10 µM", "measurement": "remaining activity", "value": "98%"}
{"SMILES": "CNc1cccc2cc(C(=O)Nc3ccc(C(=O)O)cc3)c(=O)[nH]c12", "observed": "enzyme activity", "mode": "inhibitor", "tested at": "10 µM", "measurement": "inhibition", "value": "8.2%"}
{"SMILES": "Nc1ncnc2occ(-c3ccc(NC(=O)Nc4cc(C(F)(F)F)ccc4F)cc3)c12", "observed": "cell-free assay", "mode": "inhibitor", "tested at": "20 µM", "measurement": "remaining signal", "value": "10%"}
{"SMILES": "CNC(=O)c1cc(Oc2ccc(NC(=O)Nc3ccc(Cl)c(C(F)(F)F)c3)cc2)ccn1", "observed": "enzyme activity", "mode": "inhibitor", "tested at": "10 µM", "measurement": "inhibition", "value": "-21%"}
{"SMILES": "CN1CC(Oc2cnc(C#N)cc2-c2ccn3nc(NC(=O)C4CC4)cc3c2)C1", "observed": "enzyme activity", "mode": "inhibitor", "tested at": "1 µM", "measurement": "inhibition", "value": "3%"}
{"SMILES": "Nc1nc(NC2CCCCC2)sc1C(=O)c1ccccc1", "observed": "enzyme activity", "mode": "inhibitor", "tested at": "10 µM", "measurement": "remaining activity", "value": "81%"}
{"SMILES": "CN(C(=O)c1ccccc1)c1cc(N(C)c2ccc3c(c2)CCc2ccc(C(=O)NCCN4CCOCC4)cc2C3=O)ccc1F", "observed": "cell-free assay", "method": "competition with immobilised ligand", "tested at": "1 µM", "measurement": "remaining binding", "value": "100%"}
{"SMILES": "Cc1sc(C(=O)NC2COC2)cc1-n1cc(NC(=O)Nc2c(F)cccc2Cl)cn1", "observed": "enzyme activity", "mode": "inhibitor", "tested at": "10 µM", "measurement": "remaining activity", "value": "115%"}
{"SMILES": "CCOCCn1cc(C(=O)Nc2ccc(-n3nc(-c4cccnc4)cc3C(F)(F)F)cn2)ccc1=O", "observed": "cell-free assay", "method": "competition with immobilised ligand", "tested at": "1 µM", "measurement": "remaining binding", "value": "83%"}
{"SMILES": "Cc1ccc(NC(=O)c2ccc(C)c(C(F)(F)F)c2)cc1C#Cc1nn(C2CCC(O)CC2)c2ncnc(N)c12 (centres unmarked)", "observed": "cell-free assay", "tested at": "10 µM", "measurement": "remaining signal", "value": "90%"}
{"SMILES": "COc1cc(Nc2cnc(C#N)c(O[C@H](C)CN(C)C)n2)ncc1-c1cnn(C)c1", "observed": "enzyme activity", "mode": "inhibitor", "method": "radiometric", "tested at": "10 µM", "measurement": "remaining activity", "value": "22%"}
{"SMILES": "CN(C)C1CCN(CC#Cc2nn(C3CCCC3)c3nc(NCc4ccccc4)ncc23)C1 (centres unmarked)", "observed": "enzyme activity", "mode": "inhibitor", "method": "FRET", "tested at": "1 µM", "measurement": "inhibition", "value": "9%"}
{"SMILES": "Cc1ccc(C(=O)Nc2ccc(CN3CCN(C)CC3)c(C(F)(F)F)c2)cc1C#Cc1cnc2cccnn12", "observed": "enzyme activity", "mode": "inhibitor", "tested at": "23.5 nM", "measurement": "remaining activity", "value": "94%"}
{"SMILES": "O=C(N1CCS(=O)(=O)CC1)N1C[C@H](c2ccc(OC(F)(F)F)cc2)C[C@H](c2nc(C3CC3)no2)C1", "observed": "cell-free assay", "method": "competition with immobilised ligand", "tested at": "1 µM", "measurement": "remaining binding", "value": "91%"}
{"SMILES": "Cc1ccc(Nc2nccc(N(C)c3ccc4c(C)n(C)nc4c3)n2)cc1S(N)(=O)=O", "observed": "enzyme activity", "mode": "inhibitor", "tested at": "10 µM", "measurement": "inhibition", "value": "-2%"}
{"SMILES": "O=C1CCc2cc(Nc3cc(OC4CCOCC4)c([N+](=O)[O-])cc3Cl)ccc2N1", "observed": "cell-free assay", "method": "competition with immobilised ligand", "tested at": "1 µM", "measurement": "remaining binding", "value": "100%"}
{"SMILES": "O=C1NC(=O)c2cc(Nc3ccc(F)cc3)c(Nc3ccc(F)cc3)cc21", "observed": "cell-free assay", "tested at": "0.5 µM", "measurement": "remaining signal", "value": "103%"}
{"SMILES": "Fc1cccc(-n2cnc3c(NCc4nc5c(F)c(F)ccc5[nH]4)nc(N4CCOCC4)nc32)c1", "observed": "binding", "method": "competition with immobilised ligand", "tested at": "10 µM", "measurement": "binding vs control", "value": "24%"}
{"SMILES": "CCCS(=O)(=O)Nc1ccc(F)c(C(=O)c2c[nH]c3ncc(-c4ccc(Cl)cc4)cc23)c1F", "observed": "enzyme activity", "mode": "inhibitor", "tested at": "1 µM", "measurement": "inhibition", "value": "< 10%"}
{"SMILES": "CCCOc1ccc(OC)c(F)c1C(=O)c1ccc(C(=O)N[C@@H]2CNC[C@H]2NC(=O)c2ccc3[nH]ncc3c2)cc1", "observed": "enzyme activity", "mode": "inhibitor", "tested at": "0.1 µM", "measurement": "remaining activity", "value": "64%"}
{"SMILES": "CCC(=N\\O)/C(C)=C/c1ccc(F)cc1", "observed": "cell-free assay", "method": "competition with immobilised ligand", "tested at": "1 µM", "measurement": "remaining binding", "value": "89%"}
{"SMILES": "CC/C(=N\\NC(=O)NCc1cccc(O)c1)c1ccc(O)c(C)c1O", "observed": "enzyme activity", "mode": "inhibitor", "tested at": "0.1 µM", "measurement": "inhibition", "value": "75.4%"}
{"SMILES": "CSc1cccnc1N1CCN(Cc2nc3ccccc3[nH]2)CC1", "observed": "cell-free assay", "method": "competition with immobilised ligand", "tested at": "1 µM", "measurement": "remaining binding", "value": "82%"}
{"SMILES": "CCN(CC)c1ccc(C2=NNC(=O)CC2C)cc1[N+](=O)[O-] (centres unmarked)", "observed": "enzyme activity", "mode": "inhibitor", "tested at": "10 µM", "measurement": "remaining activity", "value": "100%"}
{"SMILES": "COc1cc2ncnc(Nc3ccc(Oc4ccccc4)c(C)c3C)c2cc1OC", "observed": "enzyme activity", "mode": "inhibitor", "tested at": "1 µM", "measurement": "inhibition", "value": "0%"}
{"SMILES": "CCN(CC)CCNC(=O)c1c(C)[nH]c(/C=C2\\C(=O)Nc3ccc(F)cc32)c1C", "observed": "enzyme activity", "mode": "inhibitor", "tested at": "0.3 µM", "measurement": "inhibition", "value": "28%"}
{"SMILES": "O=C(O)[C@@H]1[C@@H](Cn2nnc3ccccc3c2=O)CC[C@H]1C(=O)c1ccc(OCCC2CCOCC2)cc1", "observed": "cell-free assay", "method": "competition with immobilised ligand", "tested at": "1 µM", "measurement": "remaining binding", "value": "74%"}
{"SMILES": "CC(C)(C)c1nc2c(s1)c1nc(N)ncc1c1ccc(NS(=O)(=O)c3c(F)cccc3F)c(F)c12", "observed": "enzyme activity", "mode": "inhibitor", "method": "radiometric", "tested at": "1 µM", "measurement": "remaining activity", "value": "87%"}
{"SMILES": "FC(F)(F)Oc1cccc(-c2cnc3ccc(-c4ccncc4)nn23)c1", "observed": "enzyme activity", "mode": "inhibitor", "method": "radiometric", "tested at": "1 µM", "measurement": "activity vs control", "value": "103%"}
